Screens as filed in PubChem.
aDG glyco act: increases alpha dystroglycan glycosylation; Pro5-aDG cells, alpha-DG glycosylation AlphaScreen (IIH6); 0% Pro5, 100% B10-LARGE cell signal; activation, % at 10 µM; 0.22% of 360,000 active; AID 624168;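 active means activation of at least 8% versus controls, or a plate z-score of at least 8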;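 further: Pro5 are CHO cells carrying HIG-tagged alpha-DG that lacks glycosylation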
bovine MsrA act: activates bovine MsrA enzyme. purified bovine MsrA, absorbance read-out. activation, % at 10.6 µM. 0.3% of 360,000 active; in the data active means activation above about 7.5%;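 further: 0% = vehicle and 100% = reference activator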
UCH37 inh: human UCH37 deubiquitinating enzyme inhibition. Q9Y5K5. purified proteasome/UCH37, Ub-AMC cleavage fluorescence. inhibition, % (no concentration beside the values). 0.33% of 330,000 active;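 active means mean inhibition over replicate wells above about 20%, limit read from the data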;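 further: 0% = compound-free wells with enzyme and 100% = wells lacking proteasome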
Target sequence (Q9Y5K5 whole entry, looked up): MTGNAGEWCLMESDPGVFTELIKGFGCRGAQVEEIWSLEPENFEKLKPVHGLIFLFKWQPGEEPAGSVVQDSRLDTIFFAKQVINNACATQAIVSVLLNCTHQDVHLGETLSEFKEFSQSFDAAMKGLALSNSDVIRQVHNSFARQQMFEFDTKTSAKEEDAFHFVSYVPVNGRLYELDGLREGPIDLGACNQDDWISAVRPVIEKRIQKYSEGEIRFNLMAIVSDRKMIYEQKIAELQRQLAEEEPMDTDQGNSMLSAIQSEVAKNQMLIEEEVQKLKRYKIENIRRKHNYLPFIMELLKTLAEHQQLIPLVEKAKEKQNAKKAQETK
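assay system = human UCH37 enzyme supplied as purified proteasome complex | amount = proteasome at 0.15 nM in the dispensed enzyme solution | schedule = 30 min compound-proteasome preincubation then 25 min substrate reaction, room temperature | measured by = fluorescence, ex 355 nm, em 460 nm | benchmarks = no-proteasome wells (full inhibition) and compound-free wells (no inhibition)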
MsrA inh: inhibitors of bovine MsrA; purified bovine MsrA, absorbance read-out; 0.75% of 360,000 active; AID 651718; inhibition, % at 15.5 µM; in the data active means inhibition above about 4.5%;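 further: 0% = vehicle wells with enzyme and 100% = reference inhibitor wells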
Vif imaging: blocks HIV Vif function; HEK293T cells, Vif self-association by quenched fluorescence, imaging, 24 h; inhibition, % at 7.49 µM; 0.35% of 340,000 active; in the data active means inhibition above about 50%, passing the limit was not always enough; inconclusive means no clear call, values can overlap the other calls; inactive means below about 31%
N-glyco inh: N-linked glycosylation inhibition | D54 ERlucT glycosylation luciferase reporter, 24 h; percent of 100 nM tunicamycin response | reporter increase, % at 12.5 µM | 0.23% of 360,000 active;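 active means mean luciferase reporter signal, scaled so untreated is 0 and the glycosylation-blocking control 100, at or above a set limit in every replicate; inconclusive means mean reaches the limit but not every replicate does; inactive means mean below the limit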;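 further: luciferase carries N-glycosylation sites so blocking glycosylation raises the light; 0% = median of neutral control wells and 100% = median of 100 nM tunicamycin wells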
MsrA act confirm: confirmation of bovine methionine sulfoxide reductase A activators; shares compounds with bovine MsrA act; 12% of 1,000 active; AID 602270; purified bovine MsrA, absorbance read-out; activation, % at 10.6 µM; in the data active means activation above about 4%;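 further: enzyme coupled to thioredoxin and thioredoxin reductase with NADPH; 0% = vehicle wells and 100% = reference activator wells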
* hit, by the source's call. Rows were chosen to be rich in hits. Some 1.9% of all compounds tested hit in one or more screens of this group.

What do the screens show for `COc1ccc(Cc2nnc(NC(=O)Nc3ccccc3F)s2)cc1OC`?
aDG glyco act: 0; bovine MsrA act: 11*; UCH37 inh: 0; MsrA inh: -1; Vif imaging: 6; N-glyco inh: 8; MsrA act confirm: -1

Results for O=C(CSc1nc2ncccc2[nH]1)c1cccc([N+](=O)[O-])c1 ?
aDG glyco act: 0; bovine MsrA act: 8.8*; UCH37 inh: 3; MsrA inh: 0; Vif imaging: -2; N-glyco inh: 0; MsrA act confirm: -2

What do the screens show for `CCC(Oc1ccccc1C)C(=O)N1CCCN(C)CC1` (stereo unspecified)?
aDG glyco act: 0; bovine MsrA act: 14*; UCH37 inh: -1; MsrA inh: 0; Vif imaging: 11; N-glyco inh: 1; MsrA act confirm: -1

What do the screens show for `COc1ccc(CNCCNC(=O)c2cccs2)c(OC)c1OC`?
aDG glyco act: 0; bovine MsrA act: 18*; UCH37 inh: 3; MsrA inh: 1; Vif imaging: -4; N-glyco inh: 2; MsrA act confirm: -2

Results for Cc1nnc(N/N=C/c2ccc(-c3ccc(Br)cc3)o2)n1N ?
aDG glyco act: 0; bovine MsrA act: 2; MsrA inh: 2; Vif imaging: 9; N-glyco inh: 11

How did Cc1ccc(S(=O)(=O)NN=Cc2cccc([N+](=O)[O-])c2)cc1 do in these assays?
UCH37 inh: 3

What do the screens show for `O=C(Nc1ccc(C(=O)O)cc1)/C(=C/c1ccc2c(c1)OCO2)NC(=O)c1cccc(Br)c1`?
aDG glyco act: 0; bovine MsrA act: -12; UCH37 inh: 3; MsrA inh: 4; Vif imaging: 2; N-glyco inh: 0

What do the screens show for `COc1cc(C(=O)NCc2ccccc2)cc(Br)c1OC`?
aDG glyco act: 0; bovine MsrA act: 10*; UCH37 inh: 4; MsrA inh: 0; Vif imaging: -3; N-glyco inh: 3; MsrA act confirm: -1

How did NS(=O)(=O)c1cccc(NC(=O)COC(=O)/C(=C/c2cccs2)c2cccs2)c1 do in these assays?
aDG glyco act: 0; bovine MsrA act: -3; UCH37 inh: -12; MsrA inh: 2; Vif imaging: 3; N-glyco inh: -1

How did O=C1C(Cl)=C(NCc2cccnc2)C(=O)c2ccccc21 do in these assays?
aDG glyco act: 2.9*; bovine MsrA act: 12*; UCH37 inh: 25*; MsrA inh: 0; Vif imaging: -19; N-glyco inh: -13; MsrA act confirm: 6.1*

How did COc1cc(C=NNC(=O)c2ccccc2NS(=O)(=O)c2cccs2)cc(OC)c1O do in these assays?
aDG glyco act: 0; bovine MsrA act: -5; UCH37 inh: 10; MsrA inh: 4; Vif imaging: 22; N-glyco inh: 1

Results for CC1(Cc2ccc(OC(F)(F)F)cc2)C(=O)Nc2ccc(S(=O)(=O)NC3CCCCC3)cc21 (stereo unspecified) ?
aDG glyco act: 2; bovine MsrA act: 20*; MsrA inh: -1; Vif imaging: -19; N-glyco inh: -8; MsrA act confirm: 1

Results for CN(CCc1cnn(C)c1)Cc1nc(Cc2ccccc2)no1 ?
aDG glyco act: 1; bovine MsrA act: 10*; UCH37 inh: 3; MsrA inh: 1; Vif imaging: 5; N-glyco inh: 0; MsrA act confirm: 1

What do the screens show for `CCOC(=O)NC1(C(F)(F)F)C(=O)N(Cc2ccccc2)C2=C1C(=O)CC(C)(C)C2` (stereo unspecified)?
aDG glyco act: 0; bovine MsrA act: 12*; UCH37 inh: 5; MsrA inh: 1; Vif imaging: -2; N-glyco inh: 1; MsrA act confirm: -1

How did Cc1ccc(OCC(=O)NN=Cc2cccs2)c([N+](=O)[O-])c1 do in these assays?
UCH37 inh: 1

How did Cc1ccc(C(=O)CC(C(=O)O)n2cncn2)cc1 (stereo unspecified) do in these assays?
aDG glyco act: 0; bovine MsrA act: -5; UCH37 inh: 2; MsrA inh: 0; Vif imaging: -4; N-glyco inh: 1

What do the screens show for `Nc1nc2ccccc2n1/N=C/c1ccc([N+](=O)[O-])s1`?
aDG glyco act: 4; bovine MsrA act: 8.0*; MsrA inh: 3; N-glyco inh: -1; MsrA act confirm: 7.8*

How did CCOC(=O)C1=C(CSc2nc3c(cc2C#N)CN(C)CC3)OC(N)=C(C#N)C1c1ccncc1 (stereo unspecified) do in these assays?
aDG glyco act: 0; bovine MsrA act: -3; UCH37 inh: -14; MsrA inh: 2; Vif imaging: 0; N-glyco inh: -1

What do the screens show for `COc1cccc2c(=O)cc(C)n(CC(=O)Nc3ccc(C)c(C)c3)c12`?
aDG glyco act: 4; bovine MsrA act: 9.4*; UCH37 inh: -4; MsrA inh: 0; Vif imaging: -9; N-glyco inh: 2; MsrA act confirm: 0
